Measured values published in PubChem BioAssay AID624022 (Broad Institute, 2012).

Molecular target: Scavenger receptor class B member 1 (Mus musculus) (UniProt Q61009)
Assay: blockers of [3H]CE-HDL uptake via mouse SR-BI – cell-based, wild-type CHO mSR-BI, scintillation, powder samples, orthogonal assay for SR-BI HDL uptake inhibitor project, dose response (AID 624022)
Conditions: CHO mSR-BI cells
Method in brief: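 Test system: LDL receptor-deficient CHO cells overexpressing mouse SR-BI; signal: scintillation counting; probe or stimulus: [3H]cholesteryl ester-HDL; timing: 1 h compound pretreatment, then 2 h uptake, 37 °C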

Chain of Scavenger receptor class B member 1 (Mus musculus) (Q61009 whole entry, looked up): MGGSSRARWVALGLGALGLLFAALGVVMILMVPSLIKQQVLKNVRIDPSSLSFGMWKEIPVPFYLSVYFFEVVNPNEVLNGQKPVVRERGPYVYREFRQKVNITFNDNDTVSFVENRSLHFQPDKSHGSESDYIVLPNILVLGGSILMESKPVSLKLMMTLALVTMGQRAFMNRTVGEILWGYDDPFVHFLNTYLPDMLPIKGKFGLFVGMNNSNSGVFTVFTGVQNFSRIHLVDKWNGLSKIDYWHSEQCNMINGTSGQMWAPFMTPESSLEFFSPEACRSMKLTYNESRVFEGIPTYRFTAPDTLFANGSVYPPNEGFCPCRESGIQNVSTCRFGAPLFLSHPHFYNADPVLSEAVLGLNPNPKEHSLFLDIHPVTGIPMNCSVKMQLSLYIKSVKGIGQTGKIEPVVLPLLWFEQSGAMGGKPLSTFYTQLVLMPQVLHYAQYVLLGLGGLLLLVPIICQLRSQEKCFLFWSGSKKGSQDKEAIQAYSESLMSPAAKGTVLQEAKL

SMILES: CC(C)NC(=O)Nc1ccc2c(c1)C(=O)N([C@H](C)CO)C[C@@H](C)[C@H](CN(C)S(=O)(=O)c1ccc(Cl)cc1)O2
- IC50: 500 nM
